Assay results published in ChEMBL document CHEMBL4196201, “Discovery of N-(4-{[5-Fluoro-7-(2-methoxyethoxy)quinazolin-4-yl]amino}phenyl)-2-[4-(propan-2-yl)-1 H-1,2,3-triazol-1-yl]acetamide (AZD3229), a Potent Pan-KIT Mutant Inhibitor for the Treatment of Gastrointestinal Stromal Tumors” (J Med Chem, 2018).
Values after ≈ are worked out from the molar mass of the structure shown.

Tests used:
[1] = Lipophilicity, log D of the compound at pH 7.4; assay type: physicochemical; settings: buffer
[2] = Solubility in pH 6.5 phosphate buffer at 37 degC; assay type: physicochemical
How it was run: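 Solubility of crystalline Form A was measured in pH6.5 phosphate buffer at 37°C.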

[3] = Permeability from apical to basolateral side in human Caco2 cells at 10 uM at pH 6.5; assay type: ADME, cell-based; settings: Caco-2, pH 6.5, read-out: permeability
How it was run: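 Caco2 permeability from A to B was measured at pH6.5 using a 10 μM compound solution, reported in units of 1E-6 cm/s.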

[4] = Protein binding in mouse plasma assessed as unbound fraction level; assay type: ADME, cell-free
[5] = Intrinsic clearance in mouse hepatocytes assessed per million cells; assay type: ADME, cell-based, Hepatocyte; settings: read-out: CLH
[6] = Intrinsic clearance in dog hepatocytes assessed per million cells; assay type: ADME, cell-based, Canis lupus familiaris, Hepatocyte; settings: read-out: CLH
[7] = Intrinsic clearance in human hepatocytes assessed per million cells; assay type: ADME, cell-based, Hepatocyte; settings: read-out: CLH
[8] = Clearance in CD1 mouse at 10 umol/kg, iv; assay type: ADME, organism-based; settings: in vivo
How it was run: (§1)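 PK was run in CD1 mice with an iv dose of 10 μMol/kg and an oral dose of 21 μMol/kg. Cl, Vdss, t1/2 and F% were derived.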

[9] = Volume of distribution at steady state in CD1 mouse at 10 umol/kg, iv; assay type: ADME, organism-based; settings: in vivo, read-out: Vdss
How it was run: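 PK in CD1 mice given an iv dose of 10 μMol/kg, alongside a separate oral dose of 21 μMol/kg. Clearance, Vdss, half-life and oral bioavailability were derived from these profiles.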

[10] = Half life in CD1 mouse at 21 umol/kg, po; assay type: ADME, organism-based; settings: in vivo; how it was run: as §1
[11] = Clearance in Han Wistar rat at 1 umol/kg, iv; assay type: ADME, organism-based; settings: in vivo
How it was run: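 PK was run in Han Wistar rats with an iv dose of 1 μMol/kg and an oral dose of 2.1 μMol/kg. Cl, Vdss, t1/2 and F% were derived.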

[12] = Half life in Han Wistar rat at […], po; assay type: ADME, organism-based; settings: in vivo
[13] = Clearance in dog rat at 1 umol/kg, iv; assay type: ADME, organism-based, Canis lupus familiaris; settings: in vivo
[14] = Volume of distribution at steady state in dog […] at 1 umol/kg, iv; assay type: ADME, organism-based, Canis lupus familiaris; settings: in vivo, read-out: Vdss
[15] = Half life in dog rat at […], po; assay type: ADME, organism-based, Canis lupus familiaris; settings: in vivo
[16] = tested on: BaF3; experiment: Antitumor activity against mouse BA/F3 cells expressing Kit exon 11 deletion (557 to 558 residues) and D816H mutant (unknown origin) allografted in CB17 SCID mouse assessed as inhibition of tumor growth at 20 mg/kg, po bid measured on last day of dosing; assay type: functional; settings: read-out: TGI
How it was run: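 Ba/F3 cells bearing the KIT exon 11 del/D816H or exon 11 del/V654A mutation were grown as allografts in mice. Compounds were given p.o. once (QD) or twice daily (BD), and vehicle was given BD p.o. Tumor growth inhibition and regression (%) were taken on the last day of dosing. p-values were calculated relative to vehicle.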

[17] = tested on: Mast/stem cell growth factor receptor Kit (Homo sapiens), P10721 [UNDEFINED MUTATION]
[18] = target: Mast/stem cell growth factor receptor Kit (Homo sapiens) (UniProt P10721)
[19] = target: Mast/stem cell growth factor receptor Kit (Homo sapiens) (UniProt P10721); remark: listed apart in the source
[20] = target: Mast/stem cell growth factor receptor Kit (Homo sapiens) (UniProt P10721); remark: listed apart in the source
[21] = tested on: Mast/stem cell growth factor receptor Kit (Homo sapiens), P10721 [UNDEFINED MUTATION]; remark: listed apart in the source
[22] = tested on: Mast/stem cell growth factor receptor Kit (Homo sapiens), P10721 [UNDEFINED MUTATION]; remark: listed apart in the source
[23] = tested on: Mast/stem cell growth factor receptor Kit (Homo sapiens), P10721 [V560D]
[24] = tested on: Mast/stem cell growth factor receptor Kit (Homo sapiens), P10721 [V560D,V654A]
[25] = tested on: Mast/stem cell growth factor receptor Kit (Homo sapiens), P10721 [D816V]
Sequence of Mast/stem cell growth factor receptor Kit (Homo sapiens), P10721 [D816V] (P10721 whole entry D816V): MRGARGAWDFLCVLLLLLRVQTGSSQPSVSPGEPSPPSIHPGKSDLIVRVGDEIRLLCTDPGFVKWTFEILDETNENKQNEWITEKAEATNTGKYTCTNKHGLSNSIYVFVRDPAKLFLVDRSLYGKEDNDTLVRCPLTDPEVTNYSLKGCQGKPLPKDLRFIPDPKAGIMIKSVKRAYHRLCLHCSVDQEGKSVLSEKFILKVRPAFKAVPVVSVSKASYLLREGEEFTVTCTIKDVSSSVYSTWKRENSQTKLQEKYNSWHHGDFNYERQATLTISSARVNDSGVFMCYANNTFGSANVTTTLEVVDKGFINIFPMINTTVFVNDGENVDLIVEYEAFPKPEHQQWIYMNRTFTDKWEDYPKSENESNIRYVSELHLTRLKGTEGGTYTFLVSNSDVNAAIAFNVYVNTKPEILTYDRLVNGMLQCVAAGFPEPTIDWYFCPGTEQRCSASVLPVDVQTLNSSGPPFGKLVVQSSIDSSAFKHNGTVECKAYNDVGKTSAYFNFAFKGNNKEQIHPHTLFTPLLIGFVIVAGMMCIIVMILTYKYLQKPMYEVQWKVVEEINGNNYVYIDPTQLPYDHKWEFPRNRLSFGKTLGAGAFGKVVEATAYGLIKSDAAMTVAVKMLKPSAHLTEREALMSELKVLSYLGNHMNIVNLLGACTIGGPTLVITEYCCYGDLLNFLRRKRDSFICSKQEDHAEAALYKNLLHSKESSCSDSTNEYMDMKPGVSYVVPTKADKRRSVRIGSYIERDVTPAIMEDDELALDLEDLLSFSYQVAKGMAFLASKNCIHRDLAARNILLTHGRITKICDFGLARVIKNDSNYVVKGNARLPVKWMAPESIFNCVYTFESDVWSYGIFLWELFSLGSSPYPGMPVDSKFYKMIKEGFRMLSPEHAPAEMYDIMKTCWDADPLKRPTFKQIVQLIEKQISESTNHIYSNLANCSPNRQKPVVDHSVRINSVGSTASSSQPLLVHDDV

Sequence of Mast/stem cell growth factor receptor Kit (Homo sapiens), P10721 [UNDEFINED MUTATION] (P10721 whole entry, looked up, stated change not applied): as the sequence (P10721 whole entry D816V) above, with V816D counted along it
Sequence of Mast/stem cell growth factor receptor Kit (Homo sapiens) (P10721 whole entry): as the sequence (P10721 whole entry D816V) above, with V816D counted along it
Sequence of Mast/stem cell growth factor receptor Kit (Homo sapiens), P10721 [V560D,V654A] (P10721 whole entry V560D/V654A): as the sequence (P10721 whole entry D816V) above, with V560D, V654A, V816D counted along it
Sequence of Mast/stem cell growth factor receptor Kit (Homo sapiens), P10721 [V560D] (P10721 whole entry V560D): as the sequence (P10721 whole entry D816V) above, with V560D, V816D counted along it

COCCOc1cc(F)c2c(Nc3ccc(NC(=O)Cn4cc(C(C)C)nn4)cc3)ncnc2c1
logD [1]: 3 | solubility [2]: 6 µM (≈ 2.88 µg/mL) | Papp A→B at 10 µM [3]: 62.3 ×10⁻⁶ cm/s | fraction unbound [4]: 0.049 | hepatocyte CLint [5]: 5 µL/min/1e6 cells | hepatocyte CLint [6]: < 1 µL/min/1e6 cells | hepatocyte CLint [7]: < 1 µL/min/1e6 cells | clearance [8]: 7 mL/min/kg | Vd [9]: 0.7 L/kg | half-life [10]: 2 h | clearance [11]: 8 mL/min/kg | half-life [12]: 3 h | clearance [13]: 2 mL/min/kg | Vd [14]: 0.3 L/kg | half-life [15]: 4 h | inhibition in vivo at 20 mg/kg [16]: > 100% | GI50 [17]: 16 nM | GI50 [18]: 2 nM | GI50 [19]: 22 nM | GI50 [20]: 8 nM | GI50 [21]: 14 nM | GI50 [22]: 4 nM | GI50 [23]: 1 nM | GI50 [24]: 7 nM | GI50 [25]: 971 nM
